This is an account of results in ChEMBL document CHEMBL2146449, “Design, synthesis, and biological evaluation of the analogues of glaziovianin A, a potent antitumor isoflavone” (Bioorg Med Chem, 2012).

Calls of active or inactive are those of the source. The calls are words filed in the database; no cut-off is given here.

Assay [1] concerns HeLa S3. In words: Ratio of glaziovianin A IC50 to compound IC50 for human HeLaS3 cells. In kind it is functional.
A short description of assay [2]: Cell cycle arrest in human HeLaS3 cells assessed as accumulation at G2/M phase at 1 uM after 24 hrs by flow cytometric analysis. As to conditions: HeLa S3. In kind it is functional, cell-based. The method in brief: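 HeLa S3 cells at 3 × 10^4 cells/mL exposed to compound for 24 h, harvested, fixed in 70% EtOH at -20 °C, stained with propidium iodide; DNA content read by flow cytometry. DMSO-treated cells as control. Cells kept in DMEM with 10% FCS at 37 °C, 5% CO2.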
(In general: In flow cytometry, cells or beads pass a laser one at a time.)

Assay [3] relates to HeLa S3. In words: Induction of mitotic arrest in human HeLaS3 cells assessed as abnormal multipolar spindles at 1 uM after 6 hrs by immunofluorescence staining. The assay is classed as functional, cell-based. The method in brief: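 HeLa S3 at 3 × 10^4 cells/mL grown on coverslips, treated 6 h, fixed in -20 °C MeOH for 5 min. Anti-α-tubulin DM1A (1:250) in PBS with 0.5% BSA for 1 h at 37 °C, then Alexa488 anti-mouse IgG (1:2000) for 1 h. DAPI 0.1 µg/mL for chromosomes; spindles examined by fluorescence microscopy. DMSO control.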

Assay [4] can be described thus: Cytotoxicity against human HeLaS3 cells after 48 hrs by WST8 assay. In kind it is functional, cell-based. Conditions: HeLa S3, 48 h. The method in brief: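 HeLa S3 seeded at 3 × 10^3 cells/well, left overnight, then given a range of compound concentrations for 48 h. WST-8 added for 2 h and absorbance read at 450 nm. Viability (% control) = (sample − blank)/(0 µM well − blank) × 100. Cells in DMEM + 10% FCS, 37 °C, 5% CO2.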
On the technique in general: Formazan colour is commonly taken as a measure of viable cells.

Regarding `C=CCOc1cc2occ(-c3cc(OC)c4c(c3OC)OCO4)c(=O)c2cc1OC`, the “Ratio IC50” value with HeLa S3 [1] came out at 1.3. For the same compound, the result (in assay [2]; in the assay with HeLa S3 [3]) was Active. Also, in assay [4], the IC50 came to 0.46 µM. For `COc1cc2occ(-c3cc(OC)c(OC)c(OC)c3OC)c(=O)c2cc1OC`, the “Ratio IC50” value with HeLa S3 [1] is 0.027. The same compound yielded an IC50 in assay [4] of 22 µM. For `COc1cc2c(=O)c(-c3cc(OC)c4c(c3OC)OCO4)coc2cc1OC/C=C/CCC(=O)NCCCCCCNC(=O)CCCC1=C2C(C)=CC(C)=[N+]2[B-](F)(F)n2c(C)cc(C)c21`, the “Ratio IC50” value in the assay on HeLa S3 [1] was found to be 0.034. Half-maximal inhibition in assay [4] (IC50) was put at 17.4 µM. `COc1cc2c(=O)c(-c3cc(OC)c4c(c3OC)OCO4)coc2cc1OCCCCCC(=O)NCCCCCCNC(=O)CCCC[C@@H]1SC[C@@H]2NC(=O)N[C@@H]21`: the “Ratio IC50” value in the assay on HeLa S3 [1] amounted to 0.039. Moreover, the IC50 in assay [4] is 15.2 µM. On the same counts, the results for `COc1cc2occ(-c3c(Br)c(OC)c4c(c3OC)OCO4)c(=O)c2cc1OC` are 0.009 and 67.8 µM. Regarding `COc1cc2c(=O)c(-c3cc(OC)c4c(c3OC)OCO4)coc2cc1OC1CCCCO1` (stereo not drawn), the IC50 in assay [4] is above 100 µM.

Consider `COc1cc2c(=O)c(-c3cc(OC)c4c(c3OC)OCO4)coc2cc1OC1O[C@H](CO)[C@@H](O)[C@H](O)[C@H]1O` (mixture of isomers), for which the IC50 in assay [4] is above 100 µM.

`COc1cc(-c2coc3cc(OC)c(OC)c(OC)c3c2=O)c(OC)c2c1OCO2` came in with an IC50 in assay [4] above 100 µM. For the compound `COc1cc2c(=O)c(-c3cc(OC)c4c(c3OC)OCO4)coc2cc1OC/C=C/CCC(=O)NCCCCCCNC(=O)CCCC[C@@H]1SC[C@@H]2NC(=O)N[C@@H]21`, in the assay with HeLa S3 [1], the “Ratio IC50” value was found to be 0.038. It took 15.5 µM to reach half-maximal inhibition in assay [4] (IC50).

Turning to `COc1cc2occ(-c3cc(OC)c4c(c3OC)OCO4)c(=O)c2cc1OC` [GLAZIOVIANIN A], the result (in assay [2]; in the assay with HeLa S3 [3]) was Active. Also, inhibition in assay [4] was half-maximal at 0.59 µM (IC50). Turning to `COc1cc2occ(-c3ccc4c(c3)OCO4)c(=O)c2cc1OC`, the “Ratio IC50” value in the assay with HeLa S3 [1] is on record as 0.01. With `COc1cc2c(=O)c(-c3cc(OC)c4c(c3OC)OCO4)coc2cc1OCc1ccccc1`, the “Ratio IC50” value in the assay on HeLa S3 [1] is 3.1. The outcome (in assay [2]; in the assay with HeLa S3 [3]) was Active. For the same compound, the IC50 in assay [4] worked out at 0.19 µM. For `COc1cc2c(=O)c(-c3cc(OC)c4c(c3OC)OCO4)coc2cc1OC1O[C@H](COC(C)=O)[C@@H](OC(C)=O)[C@H](OC(C)=O)[C@H]1OC(C)=O` (mixture of isomers), the IC50 in assay [4] is above 100 µM. As for `COc1cc2c(=O)c(-c3cc(OC)c4c(c3OC)OCO4)coc2cc1O`, in assay [4], the IC50 is above 100 µM. The same measure, in the same setting: in the case of `COc1cc2c(=O)c(-c3cc(OC)c4c(c3OC)OCO4)coc2cc1OCC(O)CO` (stereo not drawn) it was above 100 µM; in that of `COc1cc2occ(-c3cc(OC)c4c(c3OC)OC(C)(C)O4)c(=O)c2cc1OC`, above 100 µM. As to `C#CCOc1cc2occ(-c3cc(OC)c4c(c3OC)OCO4)c(=O)c2cc1OC`, the “Ratio IC50” value with HeLa S3 [1] was determined as 3.5. Besides, the result (in assay [2]; in the assay with HeLa S3 [3]) was Active. In assay [4], this compound registered an IC50 of 0.17 µM.

Usually IC50 stands for the concentration that inhibits the measured activity by half. Low values mean greater potency, high ones weaker potency.
